{"source": "ChEMBL document CHEMBL3576866", "about": "“Discovery of a Cyclic Boronic Acid β-Lactamase Inhibitor (RPX7009) with Utility vs Class A Serine Carbapenemases” (J Med Chem, 2015)", "key": {"Prothrombin": {"target": "Prothrombin (Homo sapiens, UniProt P00734)", "experiment": "Inhibition of thrombin (unknown origin) using Benz-FVR-AMC as substrate preincubated for 10 mins followed by substrate addition measured for 30 mins by spectrophotometric analysis", "procedure,_shortened": "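Thrombin, from a commercial source, in 20 mM Tris-HCl, pH 8, 150 mM NaCl, 2.5 mM CaCl2. Preincubated with inhibitor at various concentrations for 10 min at 37 °C. Benz-FVR-AMC (listed at 10 μM) was then added and the signal monitored for 30 min. Rates were relative to untreated; IC50 is the concentration giving 50% inhibition.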"}, "[1]": {"target": "Beta lactamase TEM-1 (Klebsiella pneumoniae) (UniProt Q7B899)", "sequence (Q7B899 as listed by the source)": "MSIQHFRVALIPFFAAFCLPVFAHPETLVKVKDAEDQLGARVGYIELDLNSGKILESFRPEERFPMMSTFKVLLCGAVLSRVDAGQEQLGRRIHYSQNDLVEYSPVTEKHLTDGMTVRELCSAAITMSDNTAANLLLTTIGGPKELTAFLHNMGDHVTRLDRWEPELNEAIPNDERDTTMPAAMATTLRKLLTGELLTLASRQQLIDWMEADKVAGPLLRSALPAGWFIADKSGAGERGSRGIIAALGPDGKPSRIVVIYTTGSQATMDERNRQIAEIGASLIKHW", "experiment": "Inhibition of Klebsiella pneumoniae KP1087 TEM-1 assessed as imipenem MIC at 4 ug/ml by broth microdilution method", "procedure,_shortened": "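Carbapenem MIC by CLSI broth microdilution (M07-A9), carbapenem titrated with inhibitor held at fixed 4 μg/mL, against clinical serine-carbapenemase-producing strain KP1087 (KPC-2, CTX-M-15, SHV-11, TEM-1; double porin mutant).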"}, "Klebsiella pneumoniae [2]": {"tested_on": "Klebsiella pneumoniae", "experiment": "Inhibition of Klebsiella pneumoniae KP1084 SHV-11 assessed as biapenem MIC at 4 ug/ml by broth microdilution method"}, "Klebsiella pneumoniae [3]": {"tested_on": "Klebsiella pneumoniae", "experiment": "Inhibition of Klebsiella pneumoniae KP1082 KPC-2 assessed as meropenem MIC at 4 ug/ml by broth microdilution method", "procedure,_shortened": "(§1)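 CLSI broth microdilution (M07-A9, 2012) MIC of the carbapenem against clinical serine carbapenemase-producing strain, tested alone and with the inhibitor held at a fixed 4 μg/mL.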"}, "Klebsiella oxytoca [4]": {"tested_on": "Klebsiella oxytoca", "experiment": "Inhibition of Klebsiella oxytoca KX1017 OXA-2 assessed as biapenem MIC at 4 ug/ml by broth microdilution method"}, "[5]": {"target": "Carbapenem-hydrolyzing beta-lactamase KPC (Klebsiella pneumoniae) (UniProt Q9F663)", "sequence (Q9F663 whole entry)": "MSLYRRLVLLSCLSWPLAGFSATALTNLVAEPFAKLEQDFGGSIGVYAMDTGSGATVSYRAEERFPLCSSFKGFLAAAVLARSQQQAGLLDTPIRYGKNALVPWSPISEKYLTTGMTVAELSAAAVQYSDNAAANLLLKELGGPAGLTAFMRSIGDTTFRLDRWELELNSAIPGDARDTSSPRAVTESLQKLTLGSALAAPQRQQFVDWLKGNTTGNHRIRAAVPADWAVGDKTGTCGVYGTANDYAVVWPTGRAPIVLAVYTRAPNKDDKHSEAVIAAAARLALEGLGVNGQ", "experiment": "Inhibition of Klebsiella pneumoniae KP1083 KPC-3 assessed as imipenem MIC at 4 ug/ml by broth microdilution method"}, "Klebsiella pneumoniae [6]": {"tested_on": "Klebsiella pneumoniae", "experiment": "Inhibition of Klebsiella pneumoniae KP1088 SHV-11 assessed as biapenem MIC at 4 ug/ml by broth microdilution method", "procedure,_shortened": "(§2)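 CLSI broth microdilution (M07-A9, 2012) against the clinical K. pneumoniae isolate. Carbapenem MICs were read alone and with 9f held at a fixed 4 μg/mL.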"}, "Klebsiella pneumoniae [7]": {"tested_on": "Klebsiella pneumoniae", "experiment": "Inhibition of Klebsiella pneumoniae KP1082 KPC-2 assessed as ertapenem MIC at 4 ug/ml by broth microdilution method", "procedure,_shortened": "as §1"}, "Mus musculus": {"tested_on": "Mus musculus", "experiment": "Toxicity in Swiss webster neutropenic mouse lung infection model up to 1000 mg/kg, administered every 2 hrs starting at 2 hrs", "type": "organism-based", "conditions": "in vivo"}, "Klebsiella oxytoca [8]": {"tested_on": "Klebsiella oxytoca", "experiment": "Inhibition of Klebsiella oxytoca KX1017 OXA-2 assessed as meropenem MIC at 4 ug/ml by broth microdilution method"}, "[9]": {"target": "Beta lactamase TEM-1 (Klebsiella pneumoniae) (UniProt Q7B899)", "experiment": "Inhibition of Klebsiella pneumoniae KP1004 TEM-1 assessed as imipenem MIC at 4 ug/ml by broth microdilution method", "procedure,_shortened": "as §1"}, "Klebsiella pneumoniae [10]": {"tested_on": "Klebsiella pneumoniae", "experiment": "Inhibition of Klebsiella pneumoniae KP1008 KPC-2 assessed as ertapenem MIC at 4 ug/ml by broth microdilution method", "procedure,_shortened": "as §1"}, "[11]": {"target": "Carbapenem-hydrolyzing beta-lactamase KPC (Klebsiella oxytoca) (UniProt Q848S6)", "sequence (Q848S6 whole entry)": "as the sequence (Q9F663 whole entry) above", "experiment": "Inhibition of Klebsiella oxytoca KX1019 KPC-2 assessed as ertapenem MIC at 4 ug/ml by broth microdilution method"}, "Klebsiella pneumoniae [12]": {"tested_on": "Klebsiella pneumoniae", "experiment": "Inhibition of Klebsiella pneumoniae KP1004 KPC-2 assessed as ertapenem MIC at 4 ug/ml by broth microdilution method", "procedure,_shortened": "as §1"}, "[13]": {"experiment": "Inhibition of Escherichia coli recombinant CTX-M-15 assessed as substrate nitrocefin degradation preincubated for 10 mins followed by substrate addition measured every 10 secs for 10 mins by spectrophotometric analysis", "procedure,_shortened": "(§3)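 β-Lactamases purified from overexpressing recombinant E. coli. Enzyme preincubated with inhibitor at varying concentrations for 10 min at room temperature in 50 mM Na phosphate pH 7.0, 0.1 mg/mL BSA. Then 50 μM nitrocefin (final) added and cleavage read at 490 nm every 10 s for 10 min. Ki derived by the Waley method.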"}, "[14]": {"experiment": "AUC in human at 1 g administered as 3 hrs of infusion", "type": "ADME, organism-based", "conditions": "in vivo, iv"}, "Trypsin": {"target": "Trypsin (Homo sapiens, UniProt P07477+P07478+P35030)", "experiment": "Inhibition of trypsin (unknown origin) using N-Bz-R-AMC as substrate preincubated for 10 mins followed by substrate addition measured for 30 mins by spectrophotometric analysis", "type": "protein assay", "procedure,_shortened": "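Trypsin in 50 mM Tris-HCl, pH 8.0, 10 mM CaCl2, 100 mM NaCl. Preincubated 10 min at 37 °C with varied inhibitor. N-Bz-R-AMC (listed at 200 μM) was then added and fluorescence read for 30 min. Rates were vs untreated control; IC50 is the concentration giving 50% inhibition.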"}, "[15]": {"experiment": "Inhibition of Escherichia coli recombinant P99 assessed as substrate nitrocefin degradation preincubated for 10 mins followed by substrate addition measured every 10 secs for 10 mins by spectrophotometric analysis", "procedure,_shortened": "as §3"}, "Enterobacter cloacae": {"tested_on": "Enterobacter cloacae", "experiment": "Inhibition of Enterobacter cloacae EC1010 CMY-6 assessed as cefepime MIC at 4 ug/ml by broth microdilution method", "procedure,_shortened": "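CLSI broth microdilution (M07-A9) against clinical strains expressing serine β-lactamases.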"}, "Klebsiella pneumoniae [16]": {"tested_on": "Klebsiella pneumoniae", "experiment": "Inhibition of Klebsiella pneumoniae KP1087 KPC-2 assessed as biapenem MIC at 4 ug/ml by broth microdilution method"}, "Klebsiella pneumoniae [17]": {"tested_on": "Klebsiella pneumoniae", "experiment": "Inhibition of Klebsiella pneumoniae KP1088 SHV-11 assessed as imipenem MIC at 4 ug/ml by broth microdilution method", "procedure,_shortened": "as §2"}, "[18]": {"target": "T1, Beta-lactamase SHV-1 (Klebsiella pneumoniae) (UniProt P0AD64)", "T1 sequence (whole entry)": "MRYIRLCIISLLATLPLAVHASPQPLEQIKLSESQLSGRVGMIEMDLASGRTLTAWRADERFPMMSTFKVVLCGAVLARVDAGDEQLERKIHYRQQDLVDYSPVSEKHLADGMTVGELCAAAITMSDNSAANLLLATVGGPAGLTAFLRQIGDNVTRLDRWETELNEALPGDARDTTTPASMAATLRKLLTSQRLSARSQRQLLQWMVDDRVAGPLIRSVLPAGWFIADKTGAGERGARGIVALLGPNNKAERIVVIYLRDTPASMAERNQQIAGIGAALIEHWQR", "experiment": "Inhibition of Klebsiella pneumoniae KP1083 SHV-1 assessed as biapenem MIC at 4 ug/ml by broth microdilution method", "procedure,_shortened": "as §1"}, "Klebsiella oxytoca [19]": {"tested_on": "Klebsiella oxytoca", "experiment": "Inhibition of Klebsiella oxytoca KX1017 SHV-30 assessed as imipenem MIC at 4 ug/ml by broth microdilution method"}, "Klebsiella pneumoniae [20]": {"tested_on": "Klebsiella pneumoniae", "experiment": "Inhibition of Klebsiella pneumoniae KP1087 CTX-M-15 assessed as ertapenem MIC at 4 ug/ml by broth microdilution method", "procedure,_shortened": "as §1"}, "[21]": {"target": "Beta lactamase TEM-1 (Klebsiella pneumoniae) (UniProt Q7B899)", "experiment": "Inhibition of Klebsiella pneumoniae KP1083 TEM-1 assessed as imipenem MIC at 4 ug/ml by broth microdilution method"}, "Klebsiella pneumoniae [22]": {"tested_on": "Klebsiella pneumoniae", "experiment": "Inhibition of Klebsiella pneumoniae KP1087 CTX-M-15 assessed as biapenem MIC at 4 ug/ml by broth microdilution method"}, "[23]": {"target": "Beta lactamase TEM-1 (Klebsiella pneumoniae) (UniProt Q7B899)", "experiment": "Inhibition of Klebsiella pneumoniae KP1083 TEM-1 assessed as biapenem MIC at 4 ug/ml by broth microdilution method", "procedure,_shortened": "as §1"}, "[24]": {"experiment": "Half life in human at 1 g administered as 3 hrs of infusion", "type": "ADME, organism-based", "conditions": "in vivo, iv"}}}
{"molecule": "O=C(O)C[C@@H]1CC[C@H](NC(=O)Cc2cccs2)B(O)O1", "note": "[VABORBACTAM]", "values": [{"measurement": "IC50", "setting": "Prothrombin", "value": "> 1000", "unit": "µM"}, {"measurement": "MIC", "setting": "[1]", "value": 0.25, "unit": "µg/mL"}, {"measurement": "MIC", "setting": "Klebsiella pneumoniae [2]", "value": 0.25, "unit": "µg/mL"}, {"measurement": "MIC", "setting": "Klebsiella pneumoniae [3]", "value": "≤ 0.06", "unit": "µg/mL"}, {"measurement": "MIC", "setting": "Klebsiella oxytoca [4]", "value": "< 0.06", "unit": "µg/mL"}, {"measurement": "MIC", "setting": "[5]", "value": 0.13, "unit": "µg/mL"}, {"measurement": "MIC", "setting": "Klebsiella pneumoniae [6]", "value": "≤ 0.06", "unit": "µg/mL"}, {"measurement": "MIC", "setting": "Klebsiella pneumoniae [7]", "value": "≤ 0.06", "unit": "µg/mL"}, {"measurement": "Activity", "setting": "Mus musculus", "value": "Non-toxic"}, {"measurement": "MIC", "setting": "Klebsiella oxytoca [8]", "value": "< 0.06", "unit": "µg/mL"}, {"measurement": "MIC", "setting": "[9]", "value": "< 0.06", "unit": "µg/mL"}, {"measurement": "MIC", "setting": "Klebsiella pneumoniae [10]", "value": "≤ 0.06", "unit": "µg/mL"}, {"measurement": "MIC", "setting": "[11]", "value": 0.25, "unit": "µg/mL"}, {"measurement": "MIC", "setting": "Klebsiella pneumoniae [12]", "value": "≤ 0.06", "unit": "µg/mL"}, {"measurement": "Ki", "setting": "[13]", "value": 0.044, "unit": "µM"}, {"measurement": "AUC at 3 h", "setting": "[14]", "value": 100000, "unit": "ng·h/mL"}, {"measurement": "IC50", "setting": "Trypsin", "value": "> 1000", "unit": "µM"}, {"measurement": "Ki", "setting": "[15]", "value": 0.053, "unit": "µM"}, {"measurement": "MIC", "setting": "Enterobacter cloacae", "value": 4, "unit": "µg/mL"}, {"measurement": "MIC", "setting": "Klebsiella pneumoniae [16]", "value": 0.25, "unit": "µg/mL"}, {"measurement": "MIC", "setting": "Klebsiella pneumoniae [17]", "value": "≤ 0.06", "unit": "µg/mL"}, {"measurement": "MIC", "setting": "[18]", "value": "< 0.06", "unit": "µg/mL"}, {"measurement": "MIC", "setting": "Klebsiella oxytoca [19]", "value": 0.13, "unit": "µg/mL"}, {"measurement": "MIC", "setting": "Klebsiella pneumoniae [20]", "value": 2, "unit": "µg/mL"}, {"measurement": "MIC", "setting": "[21]", "value": 0.13, "unit": "µg/mL"}, {"measurement": "MIC", "setting": "Klebsiella pneumoniae [22]", "value": 0.25, "unit": "µg/mL"}, {"measurement": "MIC", "setting": "[23]", "value": "< 0.06", "unit": "µg/mL"}, {"measurement": "half-life", "setting": "[24]", "value": 1.23, "unit": "h"}]}
